Fibroblast inh = blocks proliferation of human lung fibroblasts; LL 47 human lung fibroblast viability, ATP luminescence; active compounds read low; viability, % at 10 µM; actives 1.1% (n = 85,000); AID 719;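 active means viability at or below 50% in the single dose screen; inactive means viability above 50%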;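 further: compound exposure lasted 72 h before the ATP readout; 100% = median luminescence of untreated cell-only wells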
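Signal: luminescent ATP detection, CellTiter-Glo; assay system: LL 47 human lung fibroblasts; input: 1,150 cells/well; incubation: overnight cell rest, 72 h compound treatment at 37 °C; measure: % viability versus median cells-only luminescence; medium: IMEM growth medium with 15% fetal bovine serum; dosing: compound addition at 0.1% DMSO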
HUVEC inhibit = blocks proliferation of human endothelial cells; HUVEC proliferation, CellTiter-Glo luminescence, 72 h; active compounds read low; viability, % at 10 µM (by protocol); actives 1.1% (n = 86,000); AID 648;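 active means viability at or below 30%; inactive means viability above 30%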;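 further: 100% = median luminescence of DMSO-only cell control wells on each plate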
E coli WT exp = blocks growth of wild type E. coli BW25113 | growth inhibition, % at 100 µM | OD600 absorbance | actives 0.15% (n = 98,000);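 active means growth inhibition above about 50% at one test dose, limit read from the data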;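 further: growth measured after 20 h incubation at 37 °C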
tolC growth inh = growth inhibitors of E. coli BW25113 tolC mutant; OD615; growth inhibition, % at 10 µM (by protocol); actives 2.2% (n = 65,000);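 active means growth inhibition at or above a cutoff equal to the mean over every tested compound plus 3 SD, cut at about 60% in these data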;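 further: growth measured after 20 h incubation at 37 °C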
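Test system: E. coli BW25113 ΔtolC::kan bacteria | Medium: Kanamycin-containing LB broth (50 µg/mL) | Dosing: One dose of 10 µM final | Times: 20 h incubation with compound, 37 °C | Detection: Optical density read at 615 nm | Read-out basis: Percent growth inhibition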
H69AR growth 86K = growth inhibitors of human H69AR lung tumor cells. viability, % at 10 µM. actives 6% (n = 85,000). H69AR lung tumor viability, ATP luminescence, 72 h; active compounds read low;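 active means viability at or below 40%; inactive means viability above 40%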;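 further: multidrug resistant small cell line overexpressing MRP-1 efflux transporter; 100% = mean luminescence of untreated control wells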
Jurkat tox 60K = reduces viability or proliferation of Jurkat cells; Jurkat E6.1 viability, ATP luminescence, 48 h; AID 463; inhibition, % at 4 µM; actives 1.2% (n = 56,000);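 active means inhibition above the mean inhibition of all tested compounds plus 3 SD, cut at about 28% in these data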
An asterisk follows results filed as active. An excerpt weighted towards active compounds, which were near 6.4% of everything screened.

COC(=O)c1[nH]c2ccccc2c1NC(=O)CN1CCN(C(=O)c2ccco2)CC1 was read as Fibroblast inh 95, HUVEC inhibit 95, E coli WT exp -3, tolC growth inh -2, H69AR growth 86K 18* and Jurkat tox 60K 0.
For Cn1c(=O)c2c(nc(CN3CCN(Cc4ccccc4)CC3)n2Cc2ccc(Cl)cc2)n(C)c1=O the results were Fibroblast inh 45*, HUVEC inhibit 70, E coli WT exp 5, tolC growth inh 4, H69AR growth 86K 10* and Jurkat tox 60K 2.
For Cc1nc(N2CCC(C)CC2)c2oc3ccccc3c2n1 the results were Fibroblast inh 97, HUVEC inhibit 82, E coli WT exp -2 and H69AR growth 86K 34*.
`Cc1cc(/C=C(/C#N)c2cccc(Cl)c2)c(C)n1C` gave E coli WT exp -20.
`Cc1ccc(N(Cc2ccc(C(=O)NC3CCCCC3)cc2)S(C)(=O)=O)cc1C` gave Fibroblast inh 91, HUVEC inhibit 62, E coli WT exp 1 and H69AR growth 86K 19*.
For COC(=O)c1ccc(N2CCN(S(=O)(=O)c3ccccc3)CC2)c([N+](=O)[O-])c1 the results were E coli WT exp 1.
Screening COc1ccc(OCc2nnc3n2N=C(c2ccc(C)cc2)CS3)cc1 returned Fibroblast inh 91, HUVEC inhibit 88, E coli WT exp 3, tolC growth inh 7, H69AR growth 86K 95 and Jurkat tox 60K -1.
For O=C(O)C(=O)/C(=C\c1cccc2ccccc12)c1ccc2ccccc2n1 the results were Fibroblast inh 92, HUVEC inhibit 68, E coli WT exp 1 and H69AR growth 86K 18*.
Screening COc1ccc(Oc2cn[nH]c2-c2ccc(O)cc2O)cc1 returned Fibroblast inh 96, HUVEC inhibit 85, E coli WT exp 22, tolC growth inh 94*, H69AR growth 86K 92 and Jurkat tox 60K 9.
COc1ccc(C(=O)C(CN2CCOCC2)c2ccccc2)cc1F (centres undefined) was read as Fibroblast inh 15*, HUVEC inhibit 40, E coli WT exp 15, tolC growth inh 78*, H69AR growth 86K 1.9* and Jurkat tox 60K 96*.
`COCC(=O)NC1CCN(CC(=O)Nc2ccc(OC)cc2[N+](=O)[O-])CC1` gave E coli WT exp 7.
Screening O=C(CSc1nnc(-c2ccc(Br)cc2)n1C1CCCCC1)N1CCCC1 returned Fibroblast inh 96, HUVEC inhibit 105, E coli WT exp -5, tolC growth inh 6, H69AR growth 86K 75 and Jurkat tox 60K -2.
COc1ccc2[nH]c3c(N4CC(C)OC(C)C4)ncnc3c2c1 (centres undefined) was read as Fibroblast inh 96, HUVEC inhibit 89, E coli WT exp 10 and H69AR growth 86K 66.
`Cc1ccc(C(=O)Nc2ncc(Cc3ccc(F)cc3)s2)o1` gave Fibroblast inh 92, HUVEC inhibit 30*, E coli WT exp 5, tolC growth inh 14, H69AR growth 86K 89 and Jurkat tox 60K 0.
For COc1ccc(-c2[nH]ncc2-c2cnn(-c3ccccc3)c2)c(O)c1 the results were E coli WT exp 1 and tolC growth inh 93*.
Screening Cn1c(SCC(=O)N(C2CCCCC2)C2CCCCC2)nnc1-c1cccs1 returned Fibroblast inh 75, HUVEC inhibit 81, E coli WT exp 4, tolC growth inh 16, H69AR growth 86K 20* and Jurkat tox 60K -14.
For Cc1ccc(Nc2nc(N)nc(CN3CCN(Cc4ccc5c(c4)OCO5)CC3)n2)cc1 the results were Fibroblast inh 90, HUVEC inhibit 90, E coli WT exp 5, tolC growth inh -2, H69AR growth 86K 78 and Jurkat tox 60K -2.
Screening Cc1ccc(N2CCN(c3ccc(C)cc3)C(CC(=O)O)C2=O)cc1 (centres undefined) returned Fibroblast inh 96, HUVEC inhibit 95, E coli WT exp 6, tolC growth inh -15, H69AR growth 86K 85 and Jurkat tox 60K -1.
c1ccc(-c2nc3nc4ccccc4nc3n2Cc2ccco2)cc1 was read as Fibroblast inh 96, HUVEC inhibit 93, E coli WT exp -4, tolC growth inh 27, H69AR growth 86K 45 and Jurkat tox 60K 0.
For CCOC(=O)C1CCCN(C(=O)Cn2nc(CC)n3c(cc4sccc43)c2=O)C1 (centres undefined) the results were Fibroblast inh 98, HUVEC inhibit 118, E coli WT exp 5, tolC growth inh 4, H69AR growth 86K 71 and Jurkat tox 60K -2.
For COc1ccc(/C=C/C(O)=C2/C(=O)N(C)C3(C)CC2c2ccccc2O3)cc1 (centres undefined) the results were Fibroblast inh 76, HUVEC inhibit 82, E coli WT exp -22, tolC growth inh 17, H69AR growth 86K 3.0* and Jurkat tox 60K 10.
O=C(Nc1cccc(Cl)c1)N1CCSc2cc(Cl)ccc21 was read as E coli WT exp -1.
`Cc1ccc(CSCCNC(=O)/C=C/c2ccccc2Cl)cc1` gave E coli WT exp -3.
Screening O=C(Nc1ccc2ccccc2c1)N1CCN(c2ncccc2C(F)(F)F)CC1 returned Fibroblast inh 105, HUVEC inhibit 96, E coli WT exp 3, tolC growth inh 26, H69AR growth 86K 88 and Jurkat tox 60K -2.
For CCOc1ccc(S(=O)(=O)n2cnc3cc(C)c(C)cc32)cc1 the results were Fibroblast inh 100, HUVEC inhibit 85, E coli WT exp -4, tolC growth inh 42, H69AR growth 86K 91 and Jurkat tox 60K 63*.
Screening CCOC(=O)c1cn(CC)c2cc(N3CCCCC3)c(F)cc2c1=O returned Fibroblast inh 90, HUVEC inhibit 82, tolC growth inh 100*, H69AR growth 86K 49 and Jurkat tox 60K 7.
COc1ccc(S(=O)(=O)Cc2ccc(C(=O)N3CCN(c4ccccc4)CC3)o2)cc1 was read as E coli WT exp -3, tolC growth inh 20 and Jurkat tox 60K 8.
For O=C(Oc1c(Cl)cc(Cl)c2cccnc12)c1cccs1 the results were Fibroblast inh 61, HUVEC inhibit 48 and H69AR growth 86K 27*.
c1ccc(Cc2nnc3sc(-c4ccccn4)nn23)cc1 was read as E coli WT exp 4, tolC growth inh 1 and Jurkat tox 60K -1.

Bioassay records from PubChem BioAssay.
